According to the array DNA melting data of Ke et al. (doi:10.1101/2024.01.08.574731):

Legend:
[1] = folding enthalpy; higher = less favourable; fluorescence melt of hairpins on a sequencing array, two-state fit; conditions: sodium 0.088 M
Method in brief: (§1)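 Cy3 signals were normalised both to pre-quench Cy3 and to control constructs. They came from library hairpins carrying annealed Cy3 and quencher oligos on a sequenced MiSeq flow cell, imaged in 50 mM Na-HEPES pH 8.0, 25 mM NaCl, in 2.5 °C steps up to 60 °C. Bootstrapped two-state fits gave melting temperature and folding enthalpy, and four replicates were combined by inverse variance. Fitted temperatures were then raised by 9.35 °C to match UV melts.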

[2] = melting temperature; fluorescence melt of hairpins on a sequencing array, two-state fit, raised by 9.35 °C to match UV melts; conditions: sodium 0.088 M
Method in brief: as §1

Sequence | folding enthalpy [1] | Tm [2]
GTGAATGGAAACACTCAC ((((.((....)).)))) | -103 kJ/mol | 34.4 °C
GTGAATGGAAACATTCGC (.(((((....))))).) | -106 kJ/mol | 49.9 °C
GTGACACGAAAGTGACAC (((.(((....))).))) | -166 kJ/mol | 58.7 °C
GTGACACGAAAGTGCCAC (((.(((....))).))) | -168 kJ/mol | 56.3 °C
GTGACAGAAATGTCAC ((((((....)))))) | -149 kJ/mol | 57.6 °C
GTGACAGGAAACTGTCAC (((((((....))))))) | -176 kJ/mol | 65.2 °C
GTGACAGGAAACTGTCGC (.(((((....))))).) | -127 kJ/mol | 53.9 °C
GTGACAGGAAACTGTTAC ((.((((....)))).)) | -118 kJ/mol | 45.4 °C
GTGACCGAAAGGTAACAC ((((((....)))..))) | -70.6 kJ/mol | 47.1 °C
GTGACCGAAAGGTGCAC ((((((....))).))) | -83.3 kJ/mol | 49.4 °C
GTGACGGAAACGTCAC ((((((....)))))) | -138 kJ/mol | 68.7 °C
GTGACTCCGAAAGGACAC (((..(((....)))))) | -38.6 kJ/mol | 35.4 °C
GTGACTCGAAAGAGCCAC (((.(((....))).))) | -160 kJ/mol | 54.5 °C
GTGACTGAAAAGTCAC ((((((....)))))) | -157 kJ/mol | 61 °C
GTGAGACGAAAGTCCAC (((.(((....)))))) | -95.5 kJ/mol | 53.8 °C
GTGAGAGGAAACTCTTGC (..((((....))))..) | -85 kJ/mol | 29.4 °C
GTGAGCGGAAACGCTTAC ((.((((....)))).)) | -113 kJ/mol | 51.6 °C
GTGAGCGGAAACGTTCGC (.((.((....)).)).) | -116 kJ/mol | 43.9 °C
GTGAGGGGAAACCCCCAC (((.(((....))).))) | -132 kJ/mol | 49.2 °C
GTGAGGGGAAACCTTCAC ((((.((....)).)))) | -121 kJ/mol | 46 °C
GTGAGTCGAAAGACACAC (((.(((....))).))) | -181 kJ/mol | 53.8 °C
GTGAGTCGAAAGACGCAC (((.(((....))).))) | -144 kJ/mol | 60 °C
GTGAGTGGAAACACTCGC (.(((((....))))).) | -138 kJ/mol | 54.9 °C

Sequence | folding enthalpy [1] | Tm [2]
GTGAGTGGAAACGCTCAC (((((.(....).))))) | -178 kJ/mol | 53.7 °C
GTGAGTTCGAAAGAACAC (((..(((....)))))) | -64.4 kJ/mol | 44.6 °C
GTGATACCGAAAGGTCAC (((..(((....)))))) | -81.5 kJ/mol | 41.9 °C
GTGATACGAAAGTAACAC (((.(((....))).))) | -143 kJ/mol | 47.6 °C
GTGATACGAAAGTAGCAC (((.(((....))).))) | -204 kJ/mol | 58.6 °C
GTGATAGAAATATCAC ((((((....)))))) | -138 kJ/mol | 46.5 °C
GTGATAGGAAACTATCAC (((((((....))))))) | -179 kJ/mol | 56.1 °C
GTGATCCGAAAGGACCAC (((.(((....))).))) | -145 kJ/mol | 51.8 °C
GTGATCGAAAGATACCAC ((((((....)))..))) | -44 kJ/mol | 26.6 °C
GTGATCGAAAGATGTCAC ((((((....)))..))) | -57.4 kJ/mol | 29.9 °C
GTGATCGAAAGATTGCAC ((((((....)))..))) | -60.8 kJ/mol | 30.4 °C
GTGATCGGAAACGGTCAC ((((.((....)).)))) | -179 kJ/mol | 55 °C
GTGATCGGAAACGGTTAC ((.(.((....)).).)) | -125 kJ/mol | 31.9 °C
GTGATCTCGAAAGAGCAC (((..(((....)))))) | -108 kJ/mol | 45.5 °C
GTGATGAAAATCAC (((((....))))) | -95.5 kJ/mol | 49.6 °C
GTGATGGGAAACCATTAC ((.((((....)))).)) | -130 kJ/mol | 43.5 °C
GTGATGGGAAACTATCGC (.(((.(....).))).) | -98 kJ/mol | 35.2 °C
GTGATGTCGAAAGACCAC (((..(((....)))))) | -62.8 kJ/mol | 40.4 °C
GTGATTACGAAAGTACAC (((..(((....)))))) | -42.1 kJ/mol | 27.8 °C
GTGATTCGAAAGAACAC (((.(((....)))))) | -104 kJ/mol | 40.9 °C
GTGATTCGAAAGAAGCAC (((.(((....))).))) | -184 kJ/mol | 56.5 °C
GTGCAAGGAAACTTGCGC (.(((((....))))).) | -116 kJ/mol | 59.1 °C
GTGCACCGAAAGGTACAC (((.(((....))).))) | -153 kJ/mol | 53.7 °C

Sequence | folding enthalpy [1] | Tm [2]
GTGCACCGAAAGGTTCAC (((.(((....))).))) | -176 kJ/mol | 50.5 °C
GTGCACGAAAGTGACAC ((((((....))).))) | -109 kJ/mol | 52.9 °C
GTGCACGAAAGTGGCCAC ((((((....)))..))) | -55.6 kJ/mol | 40.6 °C
GTGCACGAAAGTGTTCAC ((((((....)))..))) | -51.6 kJ/mol | 37.4 °C
GTGCACGGAAACGTGCGC (.(((((....))))).) | -61.6 kJ/mol | 63.9 °C
GTGCAGCGAAAGCTCAC (((.(((....)))))) | -113 kJ/mol | 50.8 °C
GTGCAGGGAAACCCACAC (((..((....))..))) | -80.4 kJ/mol | 32.4 °C
GTGCAGGGAAACCCGCAC ((((.((....)).)))) | -177 kJ/mol | 54.9 °C
GTGCAGGGAAACCTGTGC (..((((....))))..) | -90.5 kJ/mol | 44.6 °C
GTGCAGTCGAAAGACCAC (((..(((....)))))) | -68.6 kJ/mol | 38.7 °C
GTGCATCGAAAGATACAC (((.(((....))).))) | -147 kJ/mol | 47 °C
GTGCATGGAAACGTGCAC (((((.(....).))))) | -197 kJ/mol | 55.8 °C
GTGCCACGAAAGTGCAC (((.(((....)))))) | -115 kJ/mol | 58.5 °C
GTGCCAGGAAACTGACAC (((.(((....))).))) | -149 kJ/mol | 47.5 °C
GTGCCCCGAAAGGGTCAC (((.(((....))).))) | -145 kJ/mol | 57.7 °C
GTGCCCGAAAGGGAGCAC ((((((....)))..))) | -105 kJ/mol | 55.6 °C
GTGCCCGAAAGGGCCCAC ((((((....)))..))) | -24.2 kJ/mol | 41 °C
GTGCCCGAAAGGGCGCAC ((((((....)))..))) | -37 kJ/mol | 64.8 °C
GTGCCCGAAAGGGGACAC ((((((....)))..))) | -50.9 kJ/mol | 67 °C
GTGCCCGAAAGGGGTCAC ((((((....)))..))) | -65.7 kJ/mol | 48.6 °C
GTGCCCGGAAACAGGCAC (((((.(....).))))) | -169 kJ/mol | 54.9 °C
GTGCCGGGAAACCGGTAC ((.((((....)))).)) | -127 kJ/mol | 57.2 °C
GTGCCGGGAAACTGGCGC (.(((.(....).))).) | -127 kJ/mol | 53.4 °C

Sequence | folding enthalpy [1] | Tm [2]
GTGCCTGGAAACAGGTAC ((.((((....)))).)) | -137 kJ/mol | 53.6 °C
GTGCGACGAAAGTCACAC (((.(((....))).))) | -184 kJ/mol | 54.3 °C
GTGCGAGGAAACTCGCGC (.(((((....))))).) | -76 kJ/mol | 66.2 °C
GTGCGCGAAAGCGGTCAC ((((((....)))..))) | -59.1 kJ/mol | 43.5 °C
GTGCGCGAAAGCGTGCAC ((((((....)))..))) | -72.3 kJ/mol | 59.3 °C
GTGCGCGGAAACGCGTAC ((.((((....)))).)) | -84.1 kJ/mol | 65.5 °C
GTGCGCTCGAAAGAGCAC (((..(((....)))))) | -59 kJ/mol | 59.9 °C
GTGCGGACGAAAGTCCAC (((..(((....)))))) | -50.3 kJ/mol | 60.9 °C
GTGCGGGGAAACCCGCGC (.(((((....))))).) | -67.2 kJ/mol | 67.2 °C
GTGCGGGGAAACCCGTGC (..((((....))))..) | -80.3 kJ/mol | 53.8 °C
GTGCGGTCGAAAGACCAC (((..(((....)))))) | -55.7 kJ/mol | 57.5 °C
GTGCGTCCGAAAGGACAC (((..(((....)))))) | -41 kJ/mol | 60.4 °C
GTGCGTCGAAAGACTCAC (((.(((....))).))) | -168 kJ/mol | 49.6 °C
GTGCGTGGAAACATGCAC ((((.((....)).)))) | -203 kJ/mol | 58.4 °C
GTGCTCGAAAGAGAACAC ((((((....)))..))) | -82 kJ/mol | 44.5 °C
GTGCTCGAAAGAGACAC ((((((....))).))) | -93.7 kJ/mol | 47.3 °C
GTGCTCGAAAGAGGGCAC ((((((....)))..))) | -95.6 kJ/mol | 48.9 °C
GTGCTCGAAAGAGTCAC ((((((....))).))) | -112 kJ/mol | 49.7 °C
GTGCTCGCGAAAGCGCAC (((..(((....)))))) | -72.6 kJ/mol | 49.2 °C
GTGCTGAAAAGCAC (((((....))))) | -118 kJ/mol | 66 °C
GTGCTGCGAAAGCATCAC (((.(((....))).))) | -134 kJ/mol | 52 °C
GTGCTGGGAAACCGGCAC ((((.((....)).)))) | -172 kJ/mol | 61 °C
